The target in series [1] is T1, COX1 (prostaglandin G/H synthase 1) (Ovis aries, UniProt P05979).
T1 sequence (P05979 whole entry): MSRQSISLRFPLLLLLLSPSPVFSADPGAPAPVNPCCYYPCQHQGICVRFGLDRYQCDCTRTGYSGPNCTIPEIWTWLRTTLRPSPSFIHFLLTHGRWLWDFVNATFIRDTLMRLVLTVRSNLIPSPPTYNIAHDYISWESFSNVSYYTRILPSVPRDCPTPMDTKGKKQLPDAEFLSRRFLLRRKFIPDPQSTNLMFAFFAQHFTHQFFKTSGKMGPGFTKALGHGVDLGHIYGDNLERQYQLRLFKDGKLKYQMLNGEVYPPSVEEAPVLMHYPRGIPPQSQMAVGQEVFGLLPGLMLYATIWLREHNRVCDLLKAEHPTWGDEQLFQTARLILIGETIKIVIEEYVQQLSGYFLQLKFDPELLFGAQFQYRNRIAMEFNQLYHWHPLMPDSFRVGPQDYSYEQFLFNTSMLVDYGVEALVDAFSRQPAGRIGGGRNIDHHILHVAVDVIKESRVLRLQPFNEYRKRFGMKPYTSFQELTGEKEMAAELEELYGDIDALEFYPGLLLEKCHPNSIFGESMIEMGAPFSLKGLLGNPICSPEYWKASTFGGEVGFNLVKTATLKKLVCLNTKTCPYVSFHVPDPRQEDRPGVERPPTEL
In words: Inhibition of ovine COX1 assessed as reduction in PGF2alpha production at 100 uM by ELISA. The note with it: sheep, ovine COX1 enzyme. Summed up:
(§1)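 Ovine COX1 or human COX2 reaction in a commercial inhibitor screening kit. PGH2 formed is reduced with SnCl2 to PGF2α, which is quantified by enzyme immunoassay (absorbance). Single-point inhibition at 100 µM given as % ± SE. IC50 by linear regression. Mean ± SE of at least three experiments.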

Series [2] addresses T2, Aldo-keto reductase family 1 member C2 (Homo sapiens, UniProt P52895).
T2 sequence (P52895 whole entry): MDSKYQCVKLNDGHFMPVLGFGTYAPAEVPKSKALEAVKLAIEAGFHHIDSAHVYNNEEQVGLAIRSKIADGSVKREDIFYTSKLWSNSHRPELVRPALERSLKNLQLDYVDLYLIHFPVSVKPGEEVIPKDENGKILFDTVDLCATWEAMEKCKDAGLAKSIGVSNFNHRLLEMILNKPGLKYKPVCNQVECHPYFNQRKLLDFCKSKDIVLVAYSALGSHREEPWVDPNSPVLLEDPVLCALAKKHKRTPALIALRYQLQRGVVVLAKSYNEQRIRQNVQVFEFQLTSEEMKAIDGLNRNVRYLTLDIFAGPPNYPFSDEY
In words: Inhibition of recombinant N-terminal GST-tagged human AKR1C2 expressed in Escherichia coli BL21 (DE) Codon Plus RP cells using S-tetralol as substrate in presence of NADP+ by fluorimetric analysis. The method, boiled down: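 GST-tagged AKR1C2 purified on glutathione sepharose with thrombin cleavage. Percent inhibition from initial velocities versus solvent controls. IC50 as means of two experiments, each in triplicate.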

In series [3] the target is Prostaglandin G/H synthase 2 (Homo sapiens) (UniProt P35354). Description: Inhibition of human COX2 assessed as reduction in PGF2alpha production at 100 uM by ELISA. Particulars: human COX2 enzyme. For orientation: An ELISA detects its analyte on a solid surface through an enzyme-linked reagent.
Sequence of Prostaglandin G/H synthase 2 (Homo sapiens) (P35354 whole entry, looked up): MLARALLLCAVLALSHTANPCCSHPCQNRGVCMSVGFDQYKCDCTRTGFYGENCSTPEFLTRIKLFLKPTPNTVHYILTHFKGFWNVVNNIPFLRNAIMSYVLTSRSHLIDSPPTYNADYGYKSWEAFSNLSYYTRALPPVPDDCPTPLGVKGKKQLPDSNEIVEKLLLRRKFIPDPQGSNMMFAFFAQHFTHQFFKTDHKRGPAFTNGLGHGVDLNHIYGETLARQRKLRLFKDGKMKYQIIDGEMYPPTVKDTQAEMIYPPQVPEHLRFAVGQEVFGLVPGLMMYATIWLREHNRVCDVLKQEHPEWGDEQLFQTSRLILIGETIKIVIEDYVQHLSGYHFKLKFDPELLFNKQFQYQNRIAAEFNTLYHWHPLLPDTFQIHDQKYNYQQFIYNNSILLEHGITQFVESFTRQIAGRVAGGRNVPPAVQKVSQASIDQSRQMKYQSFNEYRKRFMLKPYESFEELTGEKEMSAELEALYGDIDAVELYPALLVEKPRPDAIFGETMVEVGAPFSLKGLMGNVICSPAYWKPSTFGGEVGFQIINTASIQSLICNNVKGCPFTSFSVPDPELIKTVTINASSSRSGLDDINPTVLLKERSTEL
In series [4] the target is T3, Prostaglandin G/H synthase 1 (Ovis aries, UniProt P05979).
T3 sequence (P05979 whole entry): T1 sequence (P05979 whole entry)
Description: Inhibition of ovine COX1 assessed as reduction in PGF2alpha production by ELISA. Summed up:
as §1

Series [5] deals with CWR22R. In words: Antiproliferative activity against human 22Rv1 cells after 72 hrs by sulforhodamine B colorimetric assay. Type of series: functional, cell-based. Particulars: 22Rv1, 72 h. For orientation: In SRB staining, fixed cells bind dye roughly in proportion to their protein.
Series [6] addresses T4, Aldo-keto reductase family 1 member C3 (Homo sapiens, UniProt P42330).
T4 sequence (P42330 whole entry): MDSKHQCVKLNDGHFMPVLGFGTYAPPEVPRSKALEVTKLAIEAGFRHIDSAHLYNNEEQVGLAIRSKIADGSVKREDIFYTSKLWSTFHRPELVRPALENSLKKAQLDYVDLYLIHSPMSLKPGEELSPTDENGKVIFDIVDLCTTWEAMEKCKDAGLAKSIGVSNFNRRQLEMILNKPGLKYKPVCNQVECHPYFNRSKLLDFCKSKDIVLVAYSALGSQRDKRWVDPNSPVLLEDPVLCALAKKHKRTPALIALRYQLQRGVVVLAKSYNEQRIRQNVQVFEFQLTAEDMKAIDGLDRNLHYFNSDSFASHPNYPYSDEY
Description: Inhibition of recombinant N-terminal GST-tagged human AKR1C3 expressed in Escherichia coli BL21 (DE) Codon Plus RP cells using S-tetralol as substrate in presence of NADP+ by fluorimetric analysis.

The target in series [7] is T5, Aldo-keto reductase family 1 member C3 (Homo sapiens) (UniProt P42330).
T5 sequence (whole entry): T4 sequence (P42330 whole entry)
Description: Inhibition of AKR1C3-mediated testosterone production in human 22Rv1 cells preincubated for 1 hr followed by androstenedione addition and measured after 24 hrs by ELISA. Type of series: cell-based. The method, boiled down:
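22RV1 at 30,000 cells/well in RPMI with 10% charcoal-stripped serum, 37 °C, 5% CO2, 24 h. Inhibitor added at 4 concentrations for 1 h, then androstenedione 28 nM; further 24 h. Testosterone in supernatant quantified by ELISA. Means of two separate experiments, each in triplicate.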

Series [8] concerns CWR22R. In words: Reduction in PSA expression level in human 22Rv1 cells by Western blot analysis. Type of series: functional, cell-based. The method, boiled down:
(§2)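 22RV1 treated for 72 h at three concentrations. Viable cells lysed in RIPA buffer with protease inhibitors, protein measured by Bradford, 20 µg run on SDS-PAGE and transferred to nitrocellulose. Probed overnight at 4 °C with goat polyclonal anti-PSA (1:500), β-actin as reference, HRP secondary, ECL detection; Ponceau staining as loading check.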
On the technique in general: In western blotting, separated proteins are transferred to a membrane and probed.

The subject of series [9] is CWR22R. In words: Synergistic antiproliferative activity against human 22Rv1 cells assessed as reduction in cell viability at 20 uM after 72 hrs in presence of enzalutamide by sulforhodamine B colorimetric proliferation assay. Type of series: functional.
The test system of series [10] is CWR22R. Description: Potency index, ratio of IC50 for flufenamic acid to IC50 for test compound for antiproliferative activity against human 22Rv1 cells after 72 hrs by sulforhodamine B colorimetric assay. Type of series: functional.
For series [11], the system named is CWR22R. In words: Synergistic antiproliferative activity against human 22Rv1 cells assessed as reduction in cell viability at 20 uM after 72 hrs in presence of abiraterone by sulforhodamine B colorimetric proliferation assay. Type of series: functional.
In series [12] the test system is CWR22R. In words: Antiproliferative activity against human 22Rv1 cells assessed as inhibition of cell proliferation at 100 uM after 72 hrs by sulforhodamine B colorimetric assay. Type of series: functional. The note with it: 22Rv1, 72 h.
In series [13] the test system is CWR22R. In words: Reduction in PSA expression level in human 22Rv1 cells at 1 to 30 uM by Western blot analysis. Type of series: functional, cell-based. The method, boiled down: as §2

The inhibition is the change of the read-out against control, counted positive when it falls. Usually IC50 stands for the concentration at which inhibition is half-maximal.

Activity calls are given as the source filed them. The calls are words filed in the database; no cut-off is given here.

Consider `Oc1noc2ccc(Nc3cccc(C(F)(F)F)c3)cc12`, for which the inhibition at 100 µM in series [1] is 29%; in series [3], 0%. The IC50 in series [2] was 66.9 µM; in series [4], over 100 µM; with CWR22R [5], 74.8 µM; in series [6] it was 3.48 µM.

Turning to `O=C(Nc1cccc(C(F)(F)F)c1)c1c(O)nnn1Cc1ccc(OC(F)(F)F)cc1`, in series [7], the inhibition result was “Dose-dependent effect”. Further, the Activity result in the series on CWR22R [8] was “Dose-dependent effect”; with CWR22R [9], 10 - 25%; in the series on CWR22R [11], 10 - 25%. For the same compound, the inhibition at 100 µM in series [1] and in series [3] was 0% throughout. In addition, the “Ratio IC50” value in the series with CWR22R [10] is recorded as “>=4”. For the same compound, the IC50 was 54.9 µM in series [2], over 100 µM in [4], 31.3 µM in the series with CWR22R [5] and 0.19 µM in series [6].

For the compound `Oc1noc2cccc(Nc3cccc(C(F)(F)F)c3)c12`, the figures for the inhibition at 100 µM in series [1] and in series [3] were 29% and 13%, respectively. Besides, the IC50 is 4.38 µM in [2], over 100 µM in [4], 64.8 µM with CWR22R [5] and 0.55 µM in [6].

In the case of `Oc1noc2cccc(Nc3cc(C(F)(F)F)cc(C(F)(F)F)c3)c12`, the Activity with CWR22R [9] and in the series with CWR22R [11] was 10 - 25% each time. Besides, the values for the inhibition at 100 µM in series [1] and in series [3] were 2.1% and 0%, respectively. In addition, the IC50 in series [2] was 119 µM; in series [4], over 100 µM.

Turning to `O=[N+]([O-])c1cccc(Nc2cccc3onc(O)c23)c1`, the inhibition at 100 µM in the series on CWR22R [12] was 31.1%; in [1] it was 0%; in [3], 0.37%. The IC50 was 5.7 µM in series [2], over 100 µM in series [4], over 100 µM in the series with CWR22R [5] and 1.41 µM in series [6].

`Oc1noc2cccc(Nc3cccc(S(F)(F)(F)(F)F)c3)c12`: the figures for the inhibition at 100 µM in series [1] and in series [3] were 0% and 4.3%, respectively. The IC50 is 4.29 µM in [2], over 100 µM in series [4], 64.9 µM in the series on CWR22R [5] and 0.31 µM in [6].

As for `COc1ccc(Cn2nnc(O)c2C(=O)Nc2cccc(C(F)(F)F)c2)cc1`, the outcome in the series on CWR22R [13] was inactive.

For `COc1ccc(Cn2nnc(O)c2C(=O)Nc2cccc(C(F)(F)F)c2)cc1OC`, in the series on CWR22R [8], the Activity entry is “Dose-dependent effect”. The inhibition at 100 µM in series [1] came out at 0%; in series [3], 0.87%. For the same compound, the IC50 in series [2] is 108 µM; in series [4] it was over 100 µM; with CWR22R [5], 59.2 µM; in [6], 0.4 µM.

Values taken from ChEMBL document CHEMBL4229374 (Eur J Med Chem, 2018).
